Measured values gathered from unrelated publications.
Each line is one published result; the experiments were not run side by side.
Target: 5-hydroxytryptamine receptor 2A (HTR2A, Homo sapiens, UniProt P28223)

SMILES	observed	mode	technique	notes	measurement	value
NCCc1c[nH]c2ccc(F)cc12	ligand displacement		radioligand		Ki	3910 nM
Cc1nc2n(c(=O)c1CCN(C)CCc1c[nH]c3cc(F)ccc13)CCCC2	ligand displacement		radioligand	cell membranes	Ki	25.8 nM
CN(C)CCc1c[nH]c2ccccc12	cell-free assay				Ki	1510 nM
c1ccc2c(C3CCNCC3)noc2c1	ligand displacement		radioligand	cell membranes	Ki	271 nM
COc1ccccc1N1CCN(CCN(C(=O)C2CCCCC2)c2ccccn2)CC1	ligand displacement		radioligand	cell membranes	Ki	331 nM
CCCCCNC(=N)N/N=C/c1c[nH]c2ccc(OC)cc12	cell-free assay				IC50	127 nM
C[C@H](N)Cn1ccc2cc(F)c(Cl)cc21	ligand displacement		radioligand	cell membranes	Ki	13.1 nM
COc1cc2c3c(c1OC)-c1ccccc1C[C@H]3N(C)CC2	ligand displacement		radioligand	cell membranes	Ki	150 nM
OC(c1ccc(F)cc1)C(F)(F)CCN1CCC(O)(c2ccc(Cl)cc2)CC1 (racemic)	cell-free assay		radioligand		Ki	1010 nM
CN(C)[C@@H]1Cc2ccccc2[C@@H](c2ccccc2)C1 (relative stereo)	inositol phosphate	antagonist			Kb	460 nM
COc1cc2c3c(c1OC)-c1ccccc1CC3NCC2 (centres unmarked)	ligand displacement		radioligand	cell membranes	Ki	925 nM
Cc1[nH]c2ccccc2c1CCN	ligand displacement		radioligand		Ki	7770 nM
CC[C@H](C)[C@H](NC(=O)[C@H](CCCNC(=N)N)NC(=O)[C@H](CC(C)C)NC(=O)[C@@H](N)Cc1ccccc1)C(=O)N[C@@H](CCCNC(=N)N)C(=O)N1CCC[C@H]1C(=O)N[C@@H](CCCCN)C(=O)O	cell-free assay		radioligand		Ki	> 10000 nM
COc1cc2c3c(c1OC)-c1cc4c(cc1CC3N(C)CC2)OCO4 (centres unmarked)	calcium signal	antagonist			Kb	830 nM
